Source: ChEMBL document CHEMBL1124144, “Electrophysiologic and antiarrhythmic activities of 4-amino-N-[2-(diethylamino)ethyl]-3,5-dimethylbenzamide, a sterically hindered procainamide analogue” (1988)

Legend:
Canis lupus familiaris [1] = organism: Canis lupus familiaris; test: (§1) Sodium channel inactivating potency at 3*10e-4 M; assay type: functional
Procedure, shortened: (§2)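 Recovery from sodium-channel inactivation in paced canine Purkinje fibres: a premature S2 stimulus was given immediately after full repolarization. It was expressed as the ratio of premature to paced action potential rate of rise. Drug was present at 3 × 10^-4 M final, read after ~30 min. Each cell was its own control. Values are mean ± SEM, four or five experiments.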

Canis familiaris [2] = test: Resting potential when no compound was administered in Canine Purkinje fibers; assay type: functional, Canis lupus familiaris, Purkinje fiber
Procedure, shortened: (§3)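 Canine Purkinje fibres superfused with Tyrode's solution (K+ 4.0, Mg2+ 1.0, Ca2+ 4.0, HCO3- 18.0, glucose 5.5 mM), paced at 1000 ms cycle length with 0.5-ms pulses at 1.5× threshold. Transmembrane potentials were recorded with 3 M KCl microelectrodes. Drug was added to the superfusate at 3 × 10^-4 M final and read at stable effect (~30 min). Each cell served as its own control. Values are mean ± SEM, four or five experiments, five tissues per drug from different dogs. Compared by ANOVA/Fisher's LSD.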

Canis familiaris [3] = organism: Canis familiaris; test: Action potential duration at 3 x 10e-4 M measured at 70% repolarization; assay type: functional, Canis lupus familiaris; procedure, shortened: as §3
Canis lupus familiaris [4] = organism: Canis lupus familiaris; test: Sodium channel inactivating potency in the absence of compound (control); assay type: functional; procedure, shortened: as §2
Canis familiaris [5] = organism: Canis familiaris; test: Percent change of amplitude at 3 x 10e-4 M concentration in Canine Purkinje fibers; assay type: functional, Canis lupus familiaris, Purkinje fiber; procedure, shortened: as §3
Canis familiaris [6] = test: Maximal upstroke velocity when no compound was administered in Canine Purkinje fibers; assay type: functional; settings: Canis lupus familiaris; Purkinje fiber; procedure, shortened: as §3
Canis familiaris [7] = test: Percent change in maximal upstroke velocity when 3*10e-4 M compound was administered in Canine Purkinje fibers; assay type: functional; settings: Canis lupus familiaris; Purkinje fiber; procedure, shortened: as §3
Canis familiaris [8] = test: Effect on conversion dose required for arrhythmias in pentobarbital anesthetized dogs; assay type: functional, Canis lupus familiaris
Procedure, shortened: (§4)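 Male beagles (12–15 kg) were given pentobarbital 35 mg/kg iv plus 5 mg/kg 15 min later. Ouabain went into the cephalic vein at 50 µg/kg, then 10 µg/kg every 15 min (extra 5 µg/kg if needed) until arrhythmia was sustained. After 30 min of arrhythmia, drug in water was infused iv at 200 µg/kg/min, raised to 500 µg/kg/min after 10 min, until conversion to sinus rhythm. n = 5.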

Canis familiaris [9] = organism: Canis familiaris; test: Action potential duration at 3 x 10e-4 M measured at 95% repolarization in Canine Purkinje fibers; assay type: functional, Canis lupus familiaris, Purkinje fiber; procedure, shortened: as §3
Canis familiaris [10] = organism: Canis familiaris; test: Percent change of effective refractory period at 3 x 10e-4 M, in Canine Purkinje fibers; assay type: functional, Canis lupus familiaris, Purkinje fiber; procedure, shortened: as §3
Canis familiaris [11] = organism: Canis familiaris; test: Amplitude at 3 x 10e-4 M concentration in Canine Purkinje fibers; assay type: functional, Canis lupus familiaris, Purkinje fiber; procedure, shortened: as §3
Canis familiaris [12] = test: Action potential duration when no compound was administered in Canine Purkinje fibers measured at 70% repolarization; assay type: functional, Canis lupus familiaris, Purkinje fiber; procedure, shortened: as §3
Canis familiaris [13] = test: Maximal upstroke velocity when 3*10e-4 M compound was administered in Canine Purkinje fibers; assay type: functional; settings: Canis lupus familiaris; Purkinje fiber; procedure, shortened: as §3
Canis familiaris [14] = test: Amplitude when no compound was administered in Canine Purkinje fibers; assay type: functional, Canis lupus familiaris, Purkinje fiber; procedure, shortened: as §3
Canis familiaris [15] = organism: Canis familiaris; test: Percent change of action potential duration at 3 x 10e-4 M, measured at 95% repolarization in Canine Purkinje fibers; assay type: functional, Canis lupus familiaris, Purkinje fiber; procedure, shortened: as §3
Canis familiaris [16] = test: Effective refractory period when no compound was administered in Canine Purkinje fibers; assay type: functional, Canis lupus familiaris, Purkinje fiber; procedure, shortened: as §3
Canis familiaris [17] = organism: Canis familiaris; test: Resting potential at 3 x 10e-4 M in Canine Purkinje fibers; assay type: functional, Canis lupus familiaris, Purkinje fiber; procedure, shortened: as §3
Canis familiaris [18] = test: Action potential duration when no compound was administered in Canine Purkinje fibers measured at 95% repolarization; assay type: functional, Canis lupus familiaris, Purkinje fiber; procedure, shortened: as §3
Canis lupus familiaris [19] = organism: Canis lupus familiaris; test: as §1; assay type: functional; procedure, shortened: as §2; remark: listed apart in the source
Canis familiaris [20] = organism: Canis familiaris; test: Effective refractory period at 3 x 10e-4 M in Canine Purkinje fibers; assay type: functional, Canis lupus familiaris, Purkinje fiber; procedure, shortened: as §3
Canis familiaris [21] = organism: Canis familiaris; test: Percent change of resting potential at 3 x 10e-4 M in Canine Purkinje fibers; assay type: functional, Canis lupus familiaris, Purkinje fiber; procedure, shortened: as §3
Canis familiaris [22] = test: Effect on ouabain-induced arrhythmias in pentobarbital anesthetized dogs; assay type: functional, Canis lupus familiaris; procedure, shortened: as §4
Canis familiaris [23] = organism: Canis familiaris; test: Percent change of action potential duration at 3 x 10e-4 M, measured at 70% repolarization; assay type: functional, Canis lupus familiaris; procedure, shortened: as §3
Rattus norvegicus [24] = test: Plasma concentration in rat 2 hr after administration at a dose of 25 mg/kg; assay type: functional, organism-based; parameters: dose 25 mg/kg
Procedure, shortened: (§5)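 Fischer 344 rats were given 25 mg/kg in water iv via the jugular vein, three per group. Plasma was taken by cardiac puncture at set times. Parent drug and N-acetyl metabolite were quantified by GC with a nitrogen-phosphorus detector after alkaline extraction with an internal standard. The assay was linear 1–10 µg/mL. Values are mean ± SEM.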

Rattus norvegicus [25] = test: Plasma concentration in rat 4 hr after administration at a dose of 25 mg/kg; assay type: functional, organism-based; parameters: dose 25 mg/kg; procedure, shortened: as §5
Rattus norvegicus [26] = test: Plasma concentration in rat 30 minutes after administration at a dose of 25 mg/kg; assay type: functional, organism-based; parameters: dose 25 mg/kg; procedure, shortened: as §5

Row | SMILES | Na+ inactivation (Canis lupus familiaris [1]) | Resting potential (Canis familiaris [2]) | APD70 (Canis familiaris [3]) | Na+ inactivation (Canis lupus familiaris [4]) | Amplitude (Canis familiaris [5]) | Vmax (Canis familiaris [6]) | Vmax (Canis familiaris [7]) | Conversion dose (Canis familiaris [8]) | APD95 (Canis familiaris [9]) | ERP (Canis familiaris [10]) | Amplitude (Canis familiaris [11]) | APD70 (Canis familiaris [12]) | Vmax (Canis familiaris [13]) | Amplitude (Canis familiaris [14]) | APD95 (Canis familiaris [15]) | ERP (Canis familiaris [16]) | Resting potential (Canis familiaris [17]) | APD95 (Canis familiaris [18]) | ERP (Canis familiaris [20]) | Resting potential (Canis familiaris [21]) | also measured
1 | CCN(CC)CCNC(=O)c1cc(C)c(N)c(C)c1 | 0.91 | -92 mV | 227 ms | 0.99 | -11% | 632 V s-1 | -38% | 14.3 mg/kg | 353 ms | -18% | 117 mV | 363 ms | 387 V s-1 | 131 mV | -17% | 351 ms | -81 mV | 426 ms | 282 ms | -12% | Na+ inactivation (Canis lupus familiaris [19]): -7%; Ouabain dose (Canis familiaris [22]): 0.069 mg/kg; APD70 (Canis familiaris [23]): -37%
2 | CCN(CC)CCNC(=O)c1ccc(N)c(C)c1 | 0.88 | -89 mV | 244 ms | 0.96 | -12% | 462 V s-1 | -39% | 18.3 mg/kg | 336 ms | -6% | 114 mV | 292 ms | 282 V s-1 | 129 mV | -7% | 303 ms | -85 mV | 363 ms | 283 ms | -4% | Na+ inactivation (Canis lupus familiaris [19]): -9%; Ouabain dose (Canis familiaris [22]): 0.065 mg/kg; APD70 (Canis familiaris [23]): -16%
3 | CCN(CC)CCNC(=O)c1ccc(N)cc1 [PROCAINAMIDE] | 0.96 | -93 mV | 284 ms | 1 | -7% | 501 V s-1 | -31% | 19 mg/kg | 361 ms | 6% | 119 mV | 285 ms | 345 V s-1 | 127 mV | 5% | 308 ms | -91 mV | 347 ms | 321 ms | -2% | Na+ inactivation change (Canis lupus familiaris [1]): -3%; Plasma concentration (Rattus norvegicus [24]): 0.36 µg/mL; Plasma concentration (Rattus norvegicus [25]): 2.3 µg/mL; Plasma concentration (Rattus norvegicus [26]): 2.29 µg/mL; Ouabain dose (Canis familiaris [22]): 0.068 mg/kg; APD70 (Canis familiaris [23]): 1%
